In ChEMBL document CHEMBL1275289, “The synthesis, structure and activity evaluation of pyrogallol and catechol derivatives as Helicobacter pylori urease inhibitors” (Eur J Med Chem, 2010) one finds IC50 data, which are given here for 30 molecules.

Assay [1] addresses T1, Urease subunit alpha/Urease subunit beta (Helicobacter pylori (strain ATCC 700392 / 26695) (Campylobacterpylori), UniProt P69996). Description: Inhibition of cell free Helicobacter pylori ATCC 43504 urease assessed as reduction in ammonia production by indophenol based Berthelot color reaction method. The essentials: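 H. pylori ATCC 43504 grown 24 h at 37 °C, microaerobic (5% O2, 10% CO2, 85% N2), in Brucella broth with 10% heat-inactivated horse serum. Cells (2.0 × 10⁸ CFU/mL) pelleted at 5000 g, 4 °C, washed twice in PBS pH 7.4, stored at −80 °C, then sonicated 60 s in water with protease inhibitors. Extract preincubated with compound 1.5 h at room temperature; ammonia measured by indophenol method.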

For assay [2], the target named is T1, Urease subunit alpha/Urease subunit beta. Description: Inhibition of urease in intact Helicobacter pylori ATCC 43504 assessed as reduction in ammonia production by indophenol based Berthelot color reaction method. Summed up: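 H. pylori grown 24 h at 37 °C in Brucella broth with 10% heat-inactivated horse serum under microaerobic gas (5% O₂, 10% CO₂, 85% N₂). Cells harvested, washed twice in PBS pH 7.4, and resuspended to 4.0 × 10⁷ CFU/mL. Suspension pre-incubated with compound for 1.5 h at room temperature. Ammonia production measured by the indophenol (Berthelot) method.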

T1 sequence (P69996 whole entry): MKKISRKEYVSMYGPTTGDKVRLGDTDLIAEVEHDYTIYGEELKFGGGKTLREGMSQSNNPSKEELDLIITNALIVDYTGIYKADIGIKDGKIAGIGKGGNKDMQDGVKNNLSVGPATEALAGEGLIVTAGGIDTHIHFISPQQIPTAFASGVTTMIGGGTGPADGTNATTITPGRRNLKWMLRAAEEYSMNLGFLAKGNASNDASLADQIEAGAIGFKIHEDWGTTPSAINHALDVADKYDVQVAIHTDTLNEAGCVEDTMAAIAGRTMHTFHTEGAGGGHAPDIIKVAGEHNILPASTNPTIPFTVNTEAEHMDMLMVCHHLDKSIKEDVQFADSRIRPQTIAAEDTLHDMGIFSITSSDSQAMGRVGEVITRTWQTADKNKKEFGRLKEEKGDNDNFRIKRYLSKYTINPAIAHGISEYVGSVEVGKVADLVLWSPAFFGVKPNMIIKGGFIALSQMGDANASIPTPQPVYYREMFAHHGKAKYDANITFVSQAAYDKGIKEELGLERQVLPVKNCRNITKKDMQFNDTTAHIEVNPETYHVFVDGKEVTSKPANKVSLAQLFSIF
T1 sequence (P14916 whole entry, further chain): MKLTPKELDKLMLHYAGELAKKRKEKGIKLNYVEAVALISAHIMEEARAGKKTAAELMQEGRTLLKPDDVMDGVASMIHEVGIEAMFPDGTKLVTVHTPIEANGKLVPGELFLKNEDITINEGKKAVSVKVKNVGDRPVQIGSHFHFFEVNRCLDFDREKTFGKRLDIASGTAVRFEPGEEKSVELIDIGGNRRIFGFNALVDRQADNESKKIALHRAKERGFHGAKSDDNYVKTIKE

One may read the IC50 as the concentration that inhibits the measured activity by half. On to `COc1ccc(CCc2ccc(Cl)cc2)cc1OC`, for which the IC50 in assay [1] is 254 µM.
The same measure, in the same setting: next, `Oc1ccc(CCc2ccc(Br)cc2)c(O)c1O`: 48 µM.
The same measure, in the same setting: next, `Oc1ccc(CCc2cccc(Cl)c2)c(O)c1O`: 50 µM.
On the same count and under the same terms, next, `Oc1ccc(CCc2cccc(Br)c2)c(O)c1O`: 52 µM.
For `Oc1ccc(CCc2ccc(Cl)cc2)cc1O`, the IC50 came out at 50.1 µM in assay [2] and 8.3 µM in assay [1].
Consider `Oc1ccc(CCc2cccc(Cl)c2)cc1O`, for which the IC50 came out at 94.7 µM in assay [2] and 15.7 µM in assay [1].
Turning to `CCc1ccc(O)c(O)c1O`, in assay [1], the IC50 stood at 34 µM.
For the molecule `CCCCc1ccc(O)c(O)c1O`, the IC50 in assay [1] was 79 µM.
As to `CCCCCCc1ccc(O)c(O)c1O`, the IC50 in assay [1] was 91 µM.
Still for that read-out and setting: then `CCCCCCCCc1ccc(O)c(O)c1O`, with 103 µM.
The same measure, in the same setting: then `CCCCCCCCCCc1ccc(O)c(O)c1O`, with 124 µM.
In the case of `Oc1ccc(CCc2ccc(F)cc2)cc1O`, the IC50 in assay [2] amounted to 32.4 µM; in assay [1], 6.2 µM.
Turning to `Oc1ccc(CCc2ccc(O)c(O)c2)cc1`, the IC50 was found to be 4.2 µM in assay [2] and 1.5 µM in assay [1].
With `Oc1ccc(CCc2ccc(F)cc2)c(O)c1O`, in assay [1], the IC50 stood at 43 µM.
As to `Oc1ccc(CCc2ccc(Cl)cc2)c(O)c1O`, in assay [1], the IC50 stood at 47 µM.
`Oc1ccc(CCc2cccc(Br)c2)cc1O`: the IC50 came to 88.9 µM in assay [2] and 16.9 µM in assay [1].
On to `COc1ccc(CCc2ccc(O)c(O)c2)cc1OC`, for which, in assay [1], the IC50 was 22.7 µM.
On to `CCc1ccc(O)c(O)c1`, for which the results for the IC50 in assay [2] and in assay [1] were 17.3 µM and 4.9 µM, respectively.
On the same counts, the results for `CCCCc1ccc(O)c(O)c1` are 38.1 µM and 7.9 µM.
`CCCCCCc1ccc(O)c(O)c1`: the values for the IC50 in assay [2] and in assay [1] were 77.8 µM and 12.3 µM, respectively.
With `CCCCCCCCc1ccc(O)c(O)c1`, the IC50 in assay [1] stood at 58 µM.
Consider `COc1ccc(CCc2ccc(O)cc2)cc1OC`, for which the IC50 in assay [1] was determined as 204 µM.
On the same count and under the same terms, next, `COc1ccc(CCc2cccc(Cl)c2)cc1OC`: 235 µM; `COc1ccc(CCc2ccc(O)c(O)c2O)cc1OC`: 71 µM.
Consider `CCOc1ccc(CCc2ccc(O)c(O)c2O)cc1OCC`, for which the IC50 in assay [1] is 69 µM.
In the case of `CCCCCCCCCCCCc1ccc(O)c(O)c1O`, in assay [1], the IC50 was 168 µM.
For `CCCCCCCCCCCCCCc1ccc(O)c(O)c1O`, in assay [1], the concentration for half-maximal inhibition (IC50) was 250 µM.
On the same count and under the same terms, then `Oc1ccc(CCc2ccc(O)c(O)c2O)cc1`, with 32 µM.
Take `COc1ccc(CCc2ccccc2O)cc1OC`: in assay [1], the IC50 worked out at 227 µM.
On to `CC(=O)NO` [ACETOHYDROXAMIC ACID], for which the IC50 in assay [2] was 101 µM; in assay [1], 17.2 µM.
